From ChEMBL document CHEMBL4043222, “Pyrrolizines: Design, synthesis, anticancer evaluation and investigation of the potential mechanism of action” (Bioorg Med Chem, 2017)
Calls of active or inactive are those of the source. The rule behind the calls is not given here.

How the values were obtained:
[1] = system: MCF7; experiment: Growth inhibition of human MCF7 cells by MTT assay; format: functional, cell-based
How it was run: (§1)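 MTT viability. Cells seeded for 24 h, then exposed to compound for 48 h in DMEM/F-12 or DMEM with 5% FBS. Vehicle controls received matching DMSO. MTT added at 0.5 mg/mL for 3 h at 37 °C. Formazan dissolved in DMSO and absorbance read at 570 nm.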

[2] = system: A549; experiment: Growth inhibition of human A549 cells by MTT assay; format: functional, cell-based; how it was run: as §1
[3] = system: Hep 3B2; experiment: Growth inhibition of human Hep3B cells by MTT assay; format: functional, cell-based; how it was run: as §1
[4] = target: T1, Prostaglandin G/H synthase 1 (Ovis aries, UniProt P05979); experiment: Inhibition of ovine COX1 assessed as reduction in PGH2 formation by measuring PGF2alpha by colorimetric assay
T1 sequence (P05979 whole entry): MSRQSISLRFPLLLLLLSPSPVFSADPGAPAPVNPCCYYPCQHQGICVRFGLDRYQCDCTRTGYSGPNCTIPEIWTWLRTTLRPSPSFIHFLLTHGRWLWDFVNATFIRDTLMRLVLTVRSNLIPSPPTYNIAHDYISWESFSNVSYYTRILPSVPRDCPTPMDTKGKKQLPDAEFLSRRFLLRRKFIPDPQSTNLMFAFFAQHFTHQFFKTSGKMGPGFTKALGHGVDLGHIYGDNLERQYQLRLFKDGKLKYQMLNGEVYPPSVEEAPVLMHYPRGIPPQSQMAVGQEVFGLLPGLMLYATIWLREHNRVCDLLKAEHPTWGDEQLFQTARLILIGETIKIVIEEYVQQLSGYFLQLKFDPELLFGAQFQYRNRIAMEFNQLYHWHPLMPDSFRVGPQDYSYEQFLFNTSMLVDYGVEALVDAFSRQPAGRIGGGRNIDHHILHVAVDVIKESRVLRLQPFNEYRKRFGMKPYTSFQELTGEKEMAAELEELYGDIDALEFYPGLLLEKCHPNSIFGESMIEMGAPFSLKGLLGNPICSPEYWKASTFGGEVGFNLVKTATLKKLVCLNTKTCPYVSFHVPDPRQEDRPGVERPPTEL
How it was run: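 Colorimetric COX inhibitor screening kit run per the manufacturer, using ovine COX-1. IC50 calculated from three determinations.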

[5] = system: PC-3; experiment: Anticancer activity against human PC3 cells; format: functional, cell-based
[6] = system: MCF7; experiment: Anticancer activity against human MCF7 cells; format: functional, cell-based
[7] = system: A549; experiment: Induction of apoptosis in human A549 cells assessed as caspe-3/7 activation at 5 to 20 uM incubated for 24 hrs by Caspase-Glo 3/7 luminescence assay; format: functional, cell-based
How it was run: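 A549 cells plated at 1 x 10^4 per well and allowed 24 h to settle. Medium removed, then compounds added for 24 h at 5, 10 and 20 μM. Vehicle controls received equivalent DMSO. Caspase-3/7 activity read by Caspase-Glo 3/7 luminescence (RLU). Mean ± S.D. (n = 5), experiment done 3 times. Compared with vehicle by one-way ANOVA with Dunnett's test.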

Compound | IC50 [1] [µM] | IC50 [2] [µM] | IC50 [3] [µM] | IC50 [4] [µM] | IC50 [5] [µM] | IC50 [6] [µM] | Activity [7]
N#Cc1c(N=Cc2cccs2)c(C(=O)Nc2ccc(Cl)cc2)n2c1CCC2 | 4.72 | 22.8 | 11.6 | 7.68 |  |  | 
N#Cc1c(/N=C/c2ccc([N+](=O)[O-])cc2)c(C(=O)Nc2cc(Cl)cc(Cl)c2)n2c1CCC2 | 7.9 | 16.2 | 14 |  | 8.54 | 7.9 | 
Cc1ccc(NC(=O)c2c(N=Cc3cccnc3)c(C#N)c3n2CCC3)cc1 | 18.3 | 20.5 | 34.8 | 9.54 |  |  | 
COc1cccc2c1C(=O)c1c(O)c3c(c(O)c1C2=O)C[C@@](O)(C(=O)CO)C[C@@H]3O[C@H]1C[C@H](N)[C@H](O)[C@H](C)O1 [DOXORUBICIN] | 2.3 |  | 2.4 |  |  |  | 
N#Cc1c(N=Cc2cccnc2)c(C(=O)Nc2ccccc2)n2c1CCC2 | 11.7 | 17.5 | 25.8 | 11.3 |  |  | 
N#Cc1c(N=Cc2ccc3ccccc3c2)c(C(=O)Nc2ccccc2)n2c1CCC2 | 5.77 | 7.11 | 10.2 | 7.98 |  |  | Active
N#Cc1c(N=Cc2cccs2)c(C(=O)Nc2ccccc2)n2c1CCC2 | 6.97 | 12.5 | 18.6 | 4.96 |  |  | 
